Source: publication PMC2386536 (The Journal of Endocrinology, 2008)

Columns and labels:
[1] = mean arterial blood pressure and heart rate during ischaemia–reperfusion; assay type: in vivo, rat; conditions: data not shown
How it was run: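 They were then dosed with test compound or vehicle for 5 days, with the last dose 2–3 h before surgery. Under pentobarbitone anaesthesia (60 mg/kg i.p.), MABP was recorded via a carotid artery cannula. The protocol was 20-min stabilisation, 45-min LCA occlusion, then 2-h reperfusion.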

[2] = tested on: ischaemia–reperfusion injury in the rat; assay: EPR free radical production from hearts after in vivo ischaemia–reperfusion; conditions: CP-H spin trap
How it was run: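 Hearts were excised after in vivo ischaemia–reperfusion (45 min/2 h) and perfused retrogradely with warmed, gassed Krebs–Henseleit. With the LCA snare re-tied, 10 μl of 10−1 M CP-H spin trap was injected above the heart and 500 μl perfusate (drops 6–11) collected, four times per heart and averaged. This was repeated with the snare released, then with 500 U SOD. Samples were incubated at 37 °C for 20 min and read by EPR.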

[3] = tested on: ischaemia and reperfusion in the rabbit; conditions: in vivo; cited from earlier work

| SMILES | effect on MABP pattern and MABP at end of ischaemia or reperfusion [1] | free radical production from the AAR compared with placebo/vehicle [2] | cardioprotection / infarct size [3] |
| --- | --- | --- | --- |
| C[C@]12CC[C@@H]3c4ccc(O)cc4CC[C@H]3[C@@H]1CC[C@@H]2O [17βE2, 17β-oestradiol] | did not have a significant effect | Significantly fewer free radicals | – |
| CCCc1c(-c2ccc(O)cc2)nn(-c2ccc(O)cc2)c1-c1ccc(O)cc1 [PPT, 4,4,4-4 propyl-(1H)-pyrazole 1,3,5-triyltrisphenol] | – | – | reduced infarct size |
